Records with an inconclusive call do not appear.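 How the source made its calls, unless noted: active means viability at or below 27.92% in each of two runs, the all-compound median minus 4 SD; inconclusive means no clear call, values can overlap the other calls; inactive means the rest.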
What was measured:
[1] = S. cerevisiae growth inhibition in permissive medium (OD615), pilot counter-assay for S. cerevisiae lifespan shortening project, permissive growth control (AID 705;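 active means growth inhibition above 25% in both replicates, a cutoff set 3 SD above the mean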); settings: OD615, 24 h, at 10 µM, hits give high values
Summary of the method: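 Test system: Saccharomyces cerevisiae strain carrying genetically modified DeaD replicative-lifespan system; buffer or medium: SC raffinose/galactose permissive medium; dosing: one dose 10 µM, DMSO 0.25% final; times: 24 h exposure, 30 °C; measured by: OD at 615 nm; read-out basis: growth inhibition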

[2] = S. cerevisiae growth inhibition in restrictive medium, OD615, pilot screen, restrictive growth control, yeast lifespan reduction project (AID 706;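 active means growth inhibition above a set limit, 3 SD over mean compound inhibition, in both replicates, cut at about 43% in these data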;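 further: modified DeaD lifespan yeast strain shifted to restrictive glucose medium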); settings: OD615, 48 h, at 10 µM, hits give high values
Summary of the method: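 material = engineered S. cerevisiae DeaD strain | buffer or medium = glucose-based CSMM-D restrictive medium | dosing = one concentration, 10 µM final, 0.25% DMSO | schedule = 4 h pre-growth plus 48 h compound exposure, 30 °C | detection = OD615 absorbance reading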

[3] = doxorubicin toxicity protection in MRP-1 cells – H69AR cells, CellTiter-Glo, duplicate, MRP-1 activator project, pilot screen (AID 807;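 active means viability increase at or above a cutoff of the median across tested compounds plus 3 SD, cut at about 8.5% in these data, passing the limit was not always enough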;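 further: compound pretreatment 18-22 h then 72 h combined with doxorubicin; 0% = doxorubicin alone and 100% = vehicle without doxorubicin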); settings: H69AR viability with doxorubicin, CellTiter-Glo luminescence; at 10 µM; hits give high values
[4] = viability of HCT116 without oncogenic beta-catenin – human colon tumor cells, pilot screen (AID 823;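 active means cell viability at or below a set limit in both duplicate runs, the limit being the all-compound median minus 4 SD, cut at about 23% in these data, passing the limit was not always enough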;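 further: 0% = wells killed by 20 µM Hyamine and 100% = untreated DMSO cell wells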); settings: HCT116 beta-catenin knockout viability, CellTiter-Glo, 60 h; at 10 µM; hits give low values
[5] = viability of PTEN-null HCT116 cells – cell-based, HCT116 clonal line, CellTiter-Glo, pilot screen (AID 824); settings: HCT116 PTEN-deleted viability, 60 h, at 10 µM, hits give low values;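 further: 0% = 20 µM Hyamine control and 100% = vehicle cell control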
[6] = RAM pathway blockade in budding yeast – dse1pr::URA3 reporter, 5-FOA selection, pilot screen (AID 869;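 active means inhibition over a set limit, the all-compound mean plus 3 SD, in both replicate runs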;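 further: 0% = DMSO wells with no growth and 100% = 10 µM 1-NA-PP1 with full growth; RAM network block rescues cells from 5-FOA so hits raise OD615 growth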); settings: S. cerevisiae dse1pr::URA3 5-FOA growth, OD615, 2 d; at 10 µM; hits give high values; strain carries analog-sensitive mutant Cbk1 kinase
[7] = RAM signaling pathway blockade in yeast – S. cerevisiae, Pdr1DBD-CYC8 efflux-inhibited sensitized strain, primary screen (AID 1298;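 active means RAM network inhibition above 8.4% in each of two replicates, 3 SD over the compound average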;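 further: 0% = DMSO untreated cells without growth and 100% = 10 µM 1-NA-PP1 full growth; higher means more yeast growth rescued from 5-FOA killing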); settings: S. cerevisiae cbk1-as DSE1-URA3 strain, 5-FOA growth OD615, 2 d; at 50 µM; hits give high values

CCCC(=O)c1cc(F)c(N2CCN(S(=O)(=O)c3ccccc3)CC2)cc1C
inactive: growth inhibition [1] -7.04% | growth inhibition [2] -27.6% | viability increase [3] 1.53% | viability [4] 90.3% | viability [5] 88.5% | inhibition [6] 3.01% | RAM network inhibition [7] 3.18%

C(=N\c1nccs1)/c1cccnc1
inactive: growth inhibition [1] -7.2% | growth inhibition [2] -11.4% | viability increase [3] -0.86% | viability [4] 108% | viability [5] 100% | inhibition [6] 0.235% | RAM network inhibition [7] 2.23%

COc1ccccc1-n1c(=O)[nH]c2c(C(N)=O)nc(C3CCCCC3)nc21
inactive: growth inhibition [1] -7.19% | growth inhibition [2] -5.21% | viability increase [3] -3.33% | viability [4] 94.7% | viability [5] 77.5% | inhibition [6] 1.55% | RAM network inhibition [7] 2.69%

O=C(Cn1cnc2c(nnn2Cc2ccc(Cl)cc2)c1=O)N1CCN(c2ccccc2)CC1
inactive: growth inhibition [1] -7.16% | growth inhibition [2] -12.6% | viability increase [3] 3.63% | viability [4] 82.3% | viability [5] 80.5% | inhibition [6] 1.98% | RAM network inhibition [7] 6.43%

CCOc1cccc(NC(=O)c2ccc(S(=O)(=O)N(C)C)cc2)c1
inactive: growth inhibition [1] -7.19% | growth inhibition [2] -8.01% | viability increase [3] -2.48% | viability [4] 98.6% | viability [5] 92.4% | inhibition [6] 0.83% | RAM network inhibition [7] 6%

O=C(O)c1cccc(-n2cnnn2)c1
inactive: growth inhibition [1] 1.37% | growth inhibition [2] 1.52% | viability increase [3] 0.82% | viability [4] 104% | viability [5] 101% | inhibition [6] 1.06% | RAM network inhibition [7] 4.03%

O=C(COC(=O)C1CC(=O)N(C2CCCCC2)C1)c1ccc(F)cc1 (stereo not drawn)
inactive: growth inhibition [1] -2.56% | growth inhibition [2] 0.43% | viability increase [3] -2.49% | viability [4] 108% | viability [5] 101% | inhibition [6] 0.95% | RAM network inhibition [7] 2.97%

CCOC(=O)N1CCN(C(=O)CN(c2cc(Cl)ccc2OC)S(=O)(=O)c2ccccc2)CC1
inactive: growth inhibition [1] 6.4% | growth inhibition [2] -12% | viability increase [3] -2.13% | viability [4] 97.1% | viability [5] 84.1% | inhibition [6] 1.68% | RAM network inhibition [7] 2.07%

O=C(CC1NC(=O)NC1=O)NC1(C(=O)NC2CCCCC2)CCCCC1 (stereo not drawn)
inactive: growth inhibition [1] -9.09% | growth inhibition [2] 5.08% | viability increase [3] 0.88% | viability [4] 99.3% | viability [5] 102% | inhibition [6] 1.18% | RAM network inhibition [7] -0.62%

Cc1ccc(C2N(c3ccc(F)cc3)C(=O)C3CCCN32)cc1 (stereo not drawn)
inactive: growth inhibition [1] -0.945% | growth inhibition [2] -4.53% | viability increase [3] -1.55% | viability [4] 89.4% | viability [5] 97.3% | inhibition [6] 2.21% | RAM network inhibition [7] 4.87%

COc1ccccc1NC(=O)CSc1nnc(-c2ccco2)n1Cc1ccco1
inactive: growth inhibition [1] 1.41% | growth inhibition [2] 1.92% | viability increase [3] -3.34% | viability [4] 92.8% | viability [5] 90.5% | inhibition [6] 1.39% | RAM network inhibition [7] 1%

Cc1ccc(S(=O)(=O)N(CC(O)CN2CCCCC2)c2ccccc2)cc1 (stereo not drawn)
inactive: growth inhibition [1] 0.475% | growth inhibition [2] 0.56% | viability increase [3] -2.49% | viability [4] 71.6% | viability [5] 96.6% | inhibition [6] 2.97% | RAM network inhibition [7] 3.38%

COc1ccccc1N1CCN(C(=O)CCCn2c(=O)[nH]c3ccsc3c2=O)CC1
inactive: growth inhibition [1] 3.76% | growth inhibition [2] 7.54% | viability increase [3] -2.24% | viability [4] 98.6% | viability [5] 97.2% | inhibition [6] 0.74% | RAM network inhibition [7] -0.42%

CCOCCCNC(=O)C(c1ccc(C)cc1)N(Cc1ccc2c(c1)OCO2)C(=O)CNC(C)=O (stereo not drawn)
inactive: growth inhibition [1] -8.64% | growth inhibition [2] 0.77% | viability increase [3] 0.84% | viability [4] 100% | viability [5] 102% | inhibition [6] 0.88% | RAM network inhibition [7] 2.3%

COc1cccc(C2NC(=O)NC(C)=C2C(=O)Nc2ccc(C)cc2)c1 (stereo not drawn)
inactive: growth inhibition [1] -9.18% | growth inhibition [2] -12% | viability increase [3] 1.54% | viability [4] 106% | viability [5] 97.6% | inhibition [6] 0.285% | RAM network inhibition [7] 3.39%

CC1Cc2nc(SCC(=O)OCc3ccccc3)n(C)c(=O)c2S1 (stereo not drawn)
inactive: growth inhibition [1] 5.29% | growth inhibition [2] 1.86% | viability increase [3] -3.06% | viability [4] 102% | viability [5] 93.8% | inhibition [6] 0.69% | RAM network inhibition [7] 6.68%

O=C(c1cnn2c(C(F)(F)F)cc(-c3ccccc3)nc12)N1CCOCC1
inactive: growth inhibition [1] -14.6% | growth inhibition [2] -10% | viability increase [3] -2.81% | viability [4] 103% | viability [5] 99.8% | inhibition [6] 0.505% | RAM network inhibition [7] -1.1%

COCCOC(=O)c1[nH]c2c(c1C)C(=O)CC(c1cc(OC)ccc1OC)C2 (stereo not drawn)
inactive: growth inhibition [1] -16.8% | growth inhibition [2] -12.3% | viability increase [3] -6.01% | viability [4] 38.6% | viability [5] 34.5% | inhibition [6] 2.09% | RAM network inhibition [7] 9.43%

CC1=C(C(=O)OC2CCCCC2)C(c2ccco2)C2=C(CC(C)(C)CC2=O)N1 (stereo not drawn)
inactive: growth inhibition [1] -8.2% | growth inhibition [2] -8.91% | viability increase [3] -7.87% | viability [4] 64.8% | viability [5] 62.7% | inhibition [6] 0.115% | RAM network inhibition [7] 2.03%

Cc1ccc(OCc2nc(-c3ccccn3)no2)c(Br)c1
inactive: growth inhibition [1] 1.26% | growth inhibition [2] 4.31% | viability increase [3] 1.13% | viability [4] 86.7% | viability [5] 84.9% | inhibition [6] -0.35% | RAM network inhibition [7] 1.62%

COC(=O)C1(C)Nc2ccccc2C(=O)N1c1ccccc1C (stereo not drawn)
inactive: growth inhibition [1] -7.67% | growth inhibition [2] -8.55% | viability increase [3] -0.74% | viability [4] 104% | viability [5] 102% | inhibition [6] 2.51% | RAM network inhibition [7] 5.2%

Cc1ccc(OC(=O)CCC(=O)N2CCc3ccccc32)cc1
inactive: growth inhibition [1] -5.4% | growth inhibition [2] -2.35% | viability increase [3] -3.7% | viability [4] 89.6% | viability [5] 97.9% | inhibition [6] 2.2% | RAM network inhibition [7] 0.82%

Cc1oc2c(O)c(O)ccc2c(=O)c1-c1ccccc1
inactive: growth inhibition [1] -4.7% | growth inhibition [2] 1.24% | viability increase [3] 3.12% | viability [4] 95.1% | viability [5] 90.3% | inhibition [6] -0.32% | RAM network inhibition [7] -0.2%

CC(C)CCNC(=O)CCS(=O)(=O)c1cccc2nonc12
inactive: growth inhibition [1] -8.87% | growth inhibition [2] -22.1% | viability increase [3] -1.75% | viability [4] 105% | viability [5] 103% | inhibition [6] 1.04% | RAM network inhibition [7] 4.52%
